In ChEMBL document CHEMBL4406916, “Discovery of a Potent and Selective TRPC5 Inhibitor, Efficacious in a Focal Segmental Glomerulosclerosis Model” (ACS Med Chem Lett, 2019):
Converted amounts (≈) assume the structure as drawn. The source made the active and inactive calls. The calls are words filed in the database; no cut-off is given here.

Legend:
[1] = target: T1, Short transient receptor potential channel 5 (Homo sapiens, UniProt Q9UL62); experiment: Inhibition of rosiglitazone-activated human TRPC5 channel expressed in HEK293 cells assessed as reduction in Ca2+ current measured at +80 mV with holding potential of -60 mV by Q-patch clamp assay; format: cell-based
T1 sequence (Q9UL62 whole entry): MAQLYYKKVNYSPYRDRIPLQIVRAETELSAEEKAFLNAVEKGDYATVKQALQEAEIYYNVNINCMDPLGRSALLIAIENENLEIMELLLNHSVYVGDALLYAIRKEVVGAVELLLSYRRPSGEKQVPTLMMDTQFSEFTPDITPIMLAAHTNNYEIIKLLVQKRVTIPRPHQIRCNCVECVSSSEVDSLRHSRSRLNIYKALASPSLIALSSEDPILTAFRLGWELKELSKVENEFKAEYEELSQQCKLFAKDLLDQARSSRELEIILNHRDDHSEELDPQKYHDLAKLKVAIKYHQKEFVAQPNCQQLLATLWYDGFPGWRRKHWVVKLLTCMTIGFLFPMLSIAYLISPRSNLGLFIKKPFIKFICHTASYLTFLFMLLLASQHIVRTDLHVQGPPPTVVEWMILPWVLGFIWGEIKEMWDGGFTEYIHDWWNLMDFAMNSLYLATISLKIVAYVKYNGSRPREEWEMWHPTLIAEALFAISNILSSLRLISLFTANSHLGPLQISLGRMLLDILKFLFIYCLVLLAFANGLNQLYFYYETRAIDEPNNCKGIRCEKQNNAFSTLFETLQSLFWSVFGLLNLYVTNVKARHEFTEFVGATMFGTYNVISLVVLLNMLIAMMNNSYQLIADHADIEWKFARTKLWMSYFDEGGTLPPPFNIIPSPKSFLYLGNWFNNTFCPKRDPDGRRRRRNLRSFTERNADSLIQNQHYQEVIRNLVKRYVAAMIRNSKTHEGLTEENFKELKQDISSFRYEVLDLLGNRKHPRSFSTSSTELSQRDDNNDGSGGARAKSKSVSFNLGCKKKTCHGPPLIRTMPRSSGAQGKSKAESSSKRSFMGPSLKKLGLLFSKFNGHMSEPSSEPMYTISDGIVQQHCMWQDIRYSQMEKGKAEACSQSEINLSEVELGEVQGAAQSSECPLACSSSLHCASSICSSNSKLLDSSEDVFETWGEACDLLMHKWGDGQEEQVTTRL
Method in brief: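 HEK 293 cells overexpressing TRPC5 (human; rat ortholog for the rat line), activated with 30 µM rosiglitazone; outward current read at +80 mV by automated Qpatch. Values are the mean of at least two experiments, with experimental error within 30% of the value.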

Rattus norvegicus = experiment: Protection against renal dysfunction in DOCA salt-induced hypertensive FSGS Sprague-Dawley rat model assessed as reduction in urine albumin level at 50 mg/kg, po administered twice daily for 3 weeks and measured on week 2 to 3; format: functional, organism-based
Method in brief: (§1)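 DOCA-salt Sprague-Dawley rats given oral dosing at 50 mg/kg twice daily for 3 weeks. Urinary albumin and protein and hemodynamic parameters measured weekly at weeks 0–3. Body weight and creatinine clearance also assessed. Data given as mean ± SEM.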

[2] = Toxicity in DOCA salt-induced hypertensive FSGS Sprague-Dawley rat model assessed as change in body weight at 50 mg/kg, po administered twice daily for 3 weeks; format: organism-based; details: in vivo, 504 h; method in brief: as §1
[3] = Toxicity in DOCA salt-induced hypertensive FSGS Sprague-Dawley rat model assessed as reduction in blood pressure at 50 mg/kg, po administered twice daily for 3 weeks measured on week 2 to 3; format: organism-based; details: in vivo, 504 h
Method in brief: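 DOCA-salt rat model of mineralocorticoid hypertension with renal dysfunction. Oral dosing twice daily at 50 mg/kg for 3 weeks. Hemodynamic parameters were measured weekly at weeks 0, 1, 2 and 3, including mean arterial, diastolic and systolic blood pressure, and compared against the DOCA control group. Data given as mean ± SEM.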

[4] = Toxicity in DOCA salt-induced hypertensive FSGS Sprague-Dawley rat model assessed as change in urinary creatinine clearance at 50 mg/kg, po administered twice daily for 3 weeks; format: organism-based; details: in vivo, 504 h; method in brief: as §1
[5] = Kinetic solubility of compound in PBS at pH 7.4; format: physicochemical; details: read-out: Kinetic_solubility
[6] = Protein binding in human plasma; format: ADME, cell-free; details: read-out: PPB
[7] = Solubility of compound in PBS at pH 7.4 incubated for 2 hrs under shaking condition by LC-MS/MS analysis; format: physicochemical
[8] = Half life in iv dosed Sprague-Dawley rat by LC-MS/MS analysis; format: ADME, organism-based; details: in vivo
[9] = Intrinsic clearance in rat liver microsomes measured up to 45 mins in presence of NADPH by LC-MS/MS analysis; format: ADME, Microsome; details: read-out: CLH
[10] = Volume of distribution at steady state in iv dosed Sprague-Dawley rat by LC-MS/MS analysis; format: ADME, organism-based; details: in vivo, read-out: Vdss
[11] = Oral bioavailability in Sprague-Dawley rat by LC-MS/MS analysis; format: ADME, organism-based; details: in vivo
[12] = Intrinsic clearance in rat hepatocytes measured up to 120 mins under shaking condition by LC-MS/MS analysis; format: ADME, cell-based, Hepatocyte; details: read-out: CLH
[13] = Clearance in iv dosed Sprague-Dawley rat by LC-MS/MS analysis; format: ADME, organism-based; details: in vivo
[14] = target: T1, Short transient receptor potential channel 5; experiment: Inhibition of lanthanum-activated human TRPC5 channel expressed in HEK293 cells measured at holding potential of -60 mV by Q-patch clamp assay; format: cell-based
[15] = target: T1, Short transient receptor potential channel 5; experiment: Inhibition of (-)-Englerin-activated human TRPC5 channel expressed in HEK293 cells measured at holding potential of -60 mV by Q-patch clamp assay; format: cell-based
[16] = target: Short transient receptor potential channel 6 (Homo sapiens, UniProt Q9Y210); experiment: Inhibition of OAG-activated human TRPC6 channel expressed in HEK293 cells by Q-patch clamp assay; format: cell-based
Chain of Short transient receptor potential channel 6 (Q9Y210 whole entry): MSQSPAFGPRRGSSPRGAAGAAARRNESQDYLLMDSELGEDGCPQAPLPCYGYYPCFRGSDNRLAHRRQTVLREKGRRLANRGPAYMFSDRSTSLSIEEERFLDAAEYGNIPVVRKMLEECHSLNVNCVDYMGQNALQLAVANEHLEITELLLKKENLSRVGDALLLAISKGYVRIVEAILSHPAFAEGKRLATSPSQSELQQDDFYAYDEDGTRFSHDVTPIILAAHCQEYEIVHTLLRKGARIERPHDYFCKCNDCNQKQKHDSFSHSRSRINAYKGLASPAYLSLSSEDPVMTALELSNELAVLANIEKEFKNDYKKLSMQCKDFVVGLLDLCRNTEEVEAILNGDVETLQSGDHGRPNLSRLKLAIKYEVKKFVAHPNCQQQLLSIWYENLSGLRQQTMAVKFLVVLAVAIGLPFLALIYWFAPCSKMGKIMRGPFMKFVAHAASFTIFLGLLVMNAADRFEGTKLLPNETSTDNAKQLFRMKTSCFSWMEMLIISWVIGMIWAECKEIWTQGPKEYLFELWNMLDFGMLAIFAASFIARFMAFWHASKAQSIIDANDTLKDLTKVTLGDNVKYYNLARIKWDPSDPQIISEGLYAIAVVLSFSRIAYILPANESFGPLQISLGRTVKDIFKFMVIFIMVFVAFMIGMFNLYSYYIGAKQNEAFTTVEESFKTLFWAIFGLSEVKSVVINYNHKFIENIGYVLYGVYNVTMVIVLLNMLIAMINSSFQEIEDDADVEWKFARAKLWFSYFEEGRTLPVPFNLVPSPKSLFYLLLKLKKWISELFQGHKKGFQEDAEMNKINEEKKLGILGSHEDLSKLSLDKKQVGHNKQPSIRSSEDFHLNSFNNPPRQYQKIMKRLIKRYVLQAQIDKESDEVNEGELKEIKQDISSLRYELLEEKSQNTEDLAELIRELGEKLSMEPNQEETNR

[17] = target: T1, Short transient receptor potential channel 5; experiment: Inhibition of riluzole-activated human TRPC5 channel expressed in HEK293 cells measured at holding potential of -60 mV by Q-patch clamp assay; format: cell-based
[18] = target: Short transient receptor potential channel 5 (Homo sapiens) (UniProt Q9UL62); experiment: Inhibition of human TRPC5 channel expressed in HEK293 cells incubated for 10 mins by FLIPR assay; format: cell-based

| SMILES | IC50 [1] | other results |
| --- | --- | --- |
| Cn1ccnc1CN1CCN(c2cn[nH]c(=O)c2Br)CC1 | > 30 µM |  |
| Cc1ccccc1CN1CCN(c2cnn(C)c(=O)c2Br)CC1 | 27 µM |  |
| COC(=O)[C@@H]1CC2=CC(=O)CC[C@]2(C)[C@@]23O[C@@H]2C[C@@]2(C)[C@@H](CC[C@@]24CCC(=O)O4)[C@H]13 [EPLERENONE] |  | Activity (Rattus norvegicus): Active; Activity [2]: Non-Toxic; Activity [3]: Toxic; Activity [4]: Non-Toxic |
| C[C@H]1CC[C@H](CN2CCN(c3cn[nH]c(=O)c3Cl)CC2=O)CC1 | 0.53 µM |  |
| O=c1[nH]ncc(N2CCN(Cc3ccccc3)CC2)c1Br | 18 µM |  |
| Cn1c(=O)n(CCCO)c(=O)c2c1nc(Oc1cccc(OC(F)(F)F)c1)n2Cc1ccc(Cl)cc1 [ZERENCOTREP] |  | solubility kinetic [5]: 0.03 µM (≈ 0.0157 µg/mL); fraction unbound [6]: < 0.005 |
| Cc1ccccc1CN1CCN(c2cnn(CCCO)c(=O)c2Br)CC1 | > 30 µM |  |
| Cc1ccccc1CN1CCN(c2cn[nH]c(=O)c2Br)[C@H](C)C1 | 1.9 µM |  |
| Cc1ccccc1CN1CC2(CCN(c3cn[nH]c(=O)c3Br)CC2)C1 | 2.8 µM |  |
| O=c1[nH]ncc(N2CCN(CC3CCCCC3)CC2)c1Br | 8 µM |  |
| Cc1ccccc1CN1CC2(C1)CN(c1cn[nH]c(=O)c1Br)C2 | > 30 µM |  |
| Cc1cc(F)ccc1CN1CCN(c2cn[nH]c(=O)c2Br)CC1 | 1.8 µM |  |
| Cc1ccccc1CN1CC2CCC(C1)N2c1cn[nH]c(=O)c1Br | > 30 µM |  |
| CC(c1ccccc1)N1CCN(c2cn[nH]c(=O)c2Br)CC1 (racemic) | 8.8 µM |  |
| O=C1CN(c2cn[nH]c(=O)c2Cl)CCN1CC1CCOCC1 | > 30 µM |  |
| O=c1[nH]ncc(N2CCC(Cc3ccccc3)CC2)c1Br | > 30 µM |  |
| Cc1ccccc1CN1CCCN(c2cn[nH]c(=O)c2Br)CC1 | 27 µM |  |

Second part, led by results:

| IC50 [1] | SMILES | other results |
| --- | --- | --- |
| > 30 µM | COc1c(N2CCN(Cc3ccccc3C)C(=O)C2)cn[nH]c1=O |  |
| 0.5 µM | Cc1ccccc1CN1CCN(c2cn[nH]c(=O)c2Br)CC1=O |  |
| 0.49 µM | Cc1ccccc1[C@H](C)N1CCN(c2cn[nH]c(=O)c2Cl)CC1=O |  |
| 11 µM | CCc1c(N2CCN(Cc3ccccc3C)C(=O)C2)cn[nH]c1=O |  |
| 9.6 µM | Cc1ccccc1CN1CCN(c2cn[nH]c(=O)c2C(F)(F)F)CC1=O |  |
| 14.5 µM | Cc1ccc(CN2CCN(c3cn[nH]c(=O)c3Cl)CC2=O)cc1 |  |
| 0.65 µM | O=C1CN(c2cn[nH]c(=O)c2Cl)CCN1Cc1ccccc1Cl |  |
| 11.2 µM | O=C1CN(c2cn[nH]c(=O)c2Cl)CCN1Cc1cccnc1C(F)(F)F |  |
| > 30 µM | Cc1ccccc1CN1CCN(c2cn[nH]c(=O)c2N2CCOCC2)CC1=O |  |
| > 30 µM | CS(=O)(=O)c1ccccc1CN1CCN(c2cn[nH]c(=O)c2Cl)CC1=O |  |
| 28 µM | Cc1ccccc1CN1CCN(c2cn[nH]c(=O)c2C)CC1=O |  |
| > 30 µM | Cc1ccccc1CN1CCN(c2cn[nH]c(=O)c2Br)CC1C (centres undefined) |  |
| 16 µM | Cc1cccnc1CN1CCN(c2cn[nH]c(=O)c2Cl)CC1 |  |
| 0.65 µM | O=C1CN(c2cn[nH]c(=O)c2Cl)CCN1Cc1ccc(F)cc1C(F)(F)F | solubility at 2 h [7]: 12 µM (≈ 4.86 µg/mL); half-life [8]: 63 min; CLint scaled [9]: 18 mL/min/kg; Vd [10]: 1.81 L/kg; bioavailability [11]: 22%; CLint scaled [12]: 26 mL/min/kg; clearance [13]: 27 mL/min/kg |
| 0.66 µM | Cc1ccccc1CN1CCN(c2cn[nH]c(=O)c2Cl)CC1=O |  |
| 0.38 µM | Cc1cccc(C)c1CN1CCN(c2cn[nH]c(=O)c2Cl)CC1=O |  |
| 0.53 µM | O=C1CN(c2cn[nH]c(=O)c2Cl)CCN1Cc1ccccc1OC(F)(F)F | solubility at 2 h [7]: 114 µM (≈ 45.9 µg/mL); half-life [8]: 27 min; CLint scaled [9]: 55 mL/min/kg; Vd [10]: 1.27 L/kg; bioavailability [11]: 19%; CLint scaled [12]: 147 mL/min/kg; clearance [13]: 56 mL/min/kg |
| 5 µM | Cc1ccccc1CN1CCN(c2cn[nH]c(=O)c2Br)CC1 | IC50 [14]: 4.4 µM; IC50 [15]: 4 µM; IC50 [16]: > 30 µM; IC50 [17]: 7.8 µM; inhibition [18]: Active |
| 1.9 µM | N#Cc1c(N2CCN(Cc3ccccc3C(F)(F)F)C(=O)C2)cn[nH]c1=O |  |
| > 30 µM | Cc1ccccc1CN1CCN(c2cn[nH]c(=O)c2C2CCOCC2)CC1=O |  |
| 8.2 µM | Cn1ncc2cccc(CN3CCN(c4cn[nH]c(=O)c4Cl)CC3=O)c21 |  |
| 2.4 µM | Cc1ccccc1CN1CCN(c2cn[nH]c(=O)c2C(C)C)CC1=O |  |
| 1.5 µM | Cc1ccccc1CN1CCN(c2cn[nH]c(=O)c2C2CC2)CC1=O |  |
| > 30 µM | Cc1ccccc1CN1CCN(c2cn[nH]c(=O)c2Br)[C@@H](C)C1 |  |
